According to ChEMBL document CHEMBL1240350, “In vitro activity of CEM-101 against Streptococcus pneumoniae and Streptococcus pyogenes with defined macrolide resistance mechanisms” (Antimicrob Agents Chemother, 2010):
≈ marks a conversion by molar mass, not a printed value.

How the values were obtained:
[1] = test system: Streptococcus pneumoniae; assay: Antibacterial activity against penicillin-susceptible Streptococcus pneumoniae after overnight incubation by agar dilution method; assay type: functional
How it was run: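 Agar dilution on Mueller-Hinton agar supplemented with 5% sheep blood. Inoculum 10^4 CFU/spot, incubated overnight at 35°C in ambient air. Test strains were clinical pneumococcal isolates. S. pneumoniae ATCC 49619 was included as the quality control strain in each run. MIC range, MIC50 and MIC90 were reported for each susceptibility category.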

[2] = test system: Streptococcus pneumoniae; assay: Antibacterial activity against Streptococcus pneumoniae harboring mef(A) gene after overnight incubation by agar dilution method; assay type: functional
How it was run: (§1)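 Clinical isolates collected 1998–2008, with macrolide-resistance genes confirmed by PCR. MICs by agar dilution on Mueller-Hinton agar with 5% sheep blood. Inoculum 10^4 CFU/spot, incubated overnight at 35°C in ambient air. S. pneumoniae ATCC 49619 was the quality-control strain in every run.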

[3] = test system: Streptococcus pneumoniae; assay: Antibacterial activity against macrolide-resistant Streptococcus pneumoniae harboring erm(B) gene after overnight incubation by agar dilution method; assay type: functional
How it was run: (§2)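 Agar dilution MICs on Mueller-Hinton agar with 5% sheep blood. Inoculum 10^4 CFU/spot, incubated overnight at 35°C in ambient air. Clinical S. pneumoniae or group A streptococcal isolates; resistance genotypes (erm(B), erm(A), mef(A)/mef(E)) were assigned by PCR. S. pneumoniae ATCC 49619 served as QC strain in each run. Range, MIC50 and MIC90 reported per phenotype group.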

[4] = test system: Streptococcus pneumoniae; assay: Antibacterial activity against macrolide-resistant Streptococcus pneumoniae harboring erm(B) and mef(A) gene after overnight incubation by agar dilution method; assay type: functional; how it was run: as §2
[5] = test system: Streptococcus pyogenes; assay: Antibacterial activity against Streptococcus pyogenes harboring erm(B) gene after overnight incubation by agar dilution method; assay type: functional; how it was run: as §1
[6] = test system: Streptococcus pyogenes; assay: Antibacterial activity against Streptococcus pyogenes harboring mef(A) gene after overnight incubation by agar dilution method; assay type: functional; how it was run: as §1
[7] = test system: Streptococcus pyogenes; assay: Antibacterial activity against macrolide-resistant Streptococcus pyogenes harboring erm(B) gene after overnight incubation by agar dilution method; assay type: functional; how it was run: as §2
[8] = test system: Streptococcus pyogenes; assay: Antibacterial activity against macrolide-resistant Streptococcus pyogenes harboring mef(A) gene after overnight incubation by agar dilution method; assay type: functional; how it was run: as §2
[9] = test system: Streptococcus pyogenes; assay: Antibacterial activity against macrolide-resistant Streptococcus pyogenes harboring erm(A) gene after overnight incubation by agar dilution method; assay type: functional; how it was run: as §2
[10] = test system: Streptococcus pneumoniae; assay: Antibacterial activity against macrolide-susceptible Streptococcus pneumoniae 1077 after overnight incubation by agar dilution method; assay type: functional
[11] = test system: Streptococcus pneumoniae; assay: Antibacterial activity against macrolide-susceptible Streptococcus pneumoniae 1077 after 43 passages and 10 compound-free subculturing by retest method; assay type: functional
[12] = test system: Streptococcus pneumoniae; assay: Antibacterial activity against macrolide-susceptible Streptococcus pneumoniae 1077 after 29 passages and 10 compound-free subculturing by retest method; assay type: functional
[13] = test system: Streptococcus pneumoniae; assay: Antibacterial activity against macrolide-susceptible Streptococcus pneumoniae 1077 after 15 passages and 10 compound-free subculturing by retest method; assay type: functional
[14] = test system: Streptococcus pneumoniae; assay: Antibacterial activity against macrolide-resistant Streptococcus pneumoniae 3665 harboring mef(A) gene after 14 passages and 10 compound-free subculturing by retest method; assay type: functional; conditions: Streptococcus pneumoniae, 3665; read-out: MIC
[15] = test system: Streptococcus pneumoniae; assay: Antibacterial activity against macrolide-resistant Streptococcus pneumoniae 3665 harboring mef(A) gene after 26 passages and 10 compound-free subculturing by retest method; assay type: functional
[16] = test system: Streptococcus pneumoniae; assay: Antibacterial activity against macrolide-resistant Streptococcus pneumoniae 1635 harboring erm(A) gene after 32 passages and 10 compound-free subculturing by retest method; assay type: functional
How it was run: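 Multistep selection by daily serial passage in subinhibitory drug concentrations. Medium was cation-adjusted Mueller-Hinton broth plus 5% lysed horse blood. Each day the next inoculum came from the tube 1–2 dilutions below the MIC whose turbidity matched the growth control, for up to 50 days. Clone MICs by CLSI macrodilution; identity to the parent confirmed by SmaI PFGE.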

[17] = test system: Streptococcus pneumoniae; assay: Antibacterial activity against macrolide-resistant Streptococcus pneumoniae 2686 harboring mutation in L4 ribosomal protein after 22 passages and 10 compound-free subculturing by retest method; assay type: functional
[18] = test system: Streptococcus pneumoniae; assay: Antibacterial activity against macrolide-resistant Streptococcus pneumoniae 24 harboring erm(B) gene after overnight incubation by agar dilution method; assay type: functional
[19] = test system: Streptococcus pneumoniae; assay: Antibacterial activity against macrolide-resistant Streptococcus pneumoniae 2686 harboring mutation in L4 ribosomal protein after 14 passages and 10 compound-free subculturing by retest method; assay type: functional
[20] = test system: Streptococcus pneumoniae; assay: Antibacterial activity against macrolide-susceptible Streptococcus pneumoniae 7127 harboring S20N mutation in L4 ribosomal protein and A105V mutation in L22 ribosomal protein after 29 passages and 10 compound-free subculturing by retest method; assay type: functional
[21] = test system: Streptococcus pneumoniae; assay: Antibacterial activity against macrolide-susceptible Streptococcus pneumoniae 7127 harboring S20N mutation in L4 ribosomal protein and A105V mutation in L22 ribosomal protein after 38 passages and 10 compound-free subculturing by retest method; assay type: functional
[22] = test system: Streptococcus pneumoniae; assay: Antibacterial activity against macrolide-resistant Streptococcus pneumoniae 3009 harboring mutation in 23S rRNA after 20 passages and 10 compound-free subculturing by retest method; assay type: functional
[23] = test system: Streptococcus pyogenes; assay: Antibacterial activity against macrolide-susceptible Streptococcus pyogenes 2132 after overnight incubation by agar dilution method
[24] = test system: Streptococcus pyogenes; assay: Antibacterial activity against macrolide-susceptible Streptococcus pyogenes 2132 after 50 passages following overnight incubation by agar dilution method
[25] = test system: Streptococcus pyogenes; assay: Antibacterial activity against macrolide-resistant Streptococcus pyogenes 2368 harboring erm(B) gene after 6 passages and 10 compound-free subculturing by retest method
[26] = test system: Streptococcus pyogenes; assay: Antibacterial activity against macrolide-resistant Streptococcus pyogenes 2094 harboring erm(A) gene after 5 passages and 10 compound-free subculturing by retest method
[27] = test system: Streptococcus pyogenes; assay: Antibacterial activity against macrolide-resistant Streptococcus pyogenes 2094 harboring erm(A) gene after 6 passages and 10 compound-free subculturing by retest method
[28] = test system: Streptococcus pyogenes; assay: Antibacterial activity against macrolide-resistant Streptococcus pyogenes 2368 harboring erm(B) gene after 18 passages and 10 compound-free subculturing by retest method
[29] = test system: Streptococcus pyogenes; assay: Antibacterial activity against macrolide-resistant Streptococcus pyogenes 2094 harboring erm(A) gene after 43 passages and 10 compound-free subculturing by retest method
[30] = test system: Streptococcus pyogenes; assay: Antibacterial activity against macrolide-resistant Streptococcus pyogenes 2094 harboring erm(A) gene after 34 passages and 10 compound-free subculturing by retest method
[31] = test system: Streptococcus pyogenes; assay: Antibacterial activity against macrolide-resistant Streptococcus pyogenes 2011 harboring mef(A) gene after 35 passages and 10 compound-free subculturing by retest method
[32] = test system: Streptococcus pyogenes; assay: Antibacterial activity against macrolide-resistant Streptococcus pyogenes 237 harboring mutation in L4 ribosomal protein after overnight incubation by agar dilution method
[33] = test system: Streptococcus pyogenes; assay: Antibacterial activity against macrolide-resistant Streptococcus pyogenes 2011 harboring mef(A) gene after 50 passages following overnight incubation by agar dilution method

Compound | MIC50 [1] [µg/mL] | MIC90 [1] [µg/mL] | MIC50 [2] [µg/mL] | MIC90 [2] [µg/mL] | MIC50 [5] [µg/mL] | MIC90 [5] [µg/mL] | MIC50 [7] [µg/mL] | MIC90 [7] [µg/mL] | MIC50 [9] [µg/mL] | MIC90 [9] [µg/mL] | MIC [10] [µg/mL] | MIC [11] [µg/mL] | MIC [12] [µg/mL] | MIC [13] [µg/mL] | MIC [15] [µg/mL] | MIC [16] [µg/mL] | MIC [17] [µg/mL] | MIC [18] [µg/mL] | MIC [19] [µg/mL] | MIC [20] [µg/mL] | other results
CCC[C@@H]1C[C@@H](C(=O)N[C@@H]([C@H]2O[C@H](SC)[C@H](O)[C@@H](O)[C@H]2O)[C@H](C)Cl)N(C)C1 [CLINDAMYCIN] | 0.06 (≈ 0.141 µM) | > 64 | 0.06 (≈ 0.141 µM) | 0.06 (≈ 0.141 µM) | > 64 | > 64 | > 64 | > 64 | 0.125 (≈ 0.294 µM) | 0.25 (≈ 0.588 µM) | 0.016 (≈ 0.0376 µM) | 0.03 (≈ 0.0706 µM) | 4 (≈ 9.41 µM) | 8 (≈ 18.8 µM) | 0.03 (≈ 0.0706 µM) | 0.03 (≈ 0.0706 µM) | 0.03 (≈ 0.0706 µM) | > 64 | 0.03 (≈ 0.0706 µM) | 0.06 (≈ 0.141 µM) | MIC50 [3]: > 64 µg/mL; MIC50 [4]: 0.06 µg/mL (≈ 0.141 µM); MIC50 [6]: 0.06 µg/mL (≈ 0.141 µM); MIC90 [6]: 0.125 µg/mL (≈ 0.294 µM); MIC50 [8]: 0.06 µg/mL (≈ 0.141 µM); MIC90 [8]: 0.125 µg/mL (≈ 0.294 µM); MIC [14]: 0.03 µg/mL (≈ 0.0706 µM); MIC [21]: 0.03 µg/mL (≈ 0.0706 µM); MIC [22]: 1 µg/mL (≈ 2.35 µM); MIC [23]: 0.06 µg/mL (≈ 0.141 µM); MIC [24]: 0.06 µg/mL (≈ 0.141 µM); MIC [25]: > 64 µg/mL; MIC [26]: 0.06 µg/mL (≈ 0.141 µM); MIC [27]: 0.06 µg/mL (≈ 0.141 µM); MIC [28]: > 64 µg/mL; MIC [29]: 0.06 µg/mL (≈ 0.141 µM); MIC [30]: > 64 µg/mL; MIC [31]: 0.06 µg/mL (≈ 0.141 µM); MIC [32]: 0.06 µg/mL (≈ 0.141 µM); MIC [33]: 0.06 µg/mL (≈ 0.141 µM)
CC[C@H]1OC(=O)[C@H](C)[C@@H](O[C@H]2C[C@@](C)(OC)[C@@H](O)[C@H](C)O2)[C@H](C)[C@@H](O[C@@H]2O[C@H](C)C[C@H](N(C)C)[C@H]2O)[C@](C)(O)C[C@@H](C)CN(C)[C@H](C)[C@@H](O)[C@]1(C)O [AZITHROMYCIN] | 4 (≈ 5.34 µM) | > 64 | 4 (≈ 5.34 µM) | 8 (≈ 10.7 µM) | > 64 | > 64 | > 64 | > 64 | 16 (≈ 21.4 µM) | > 64 | 0.03 (≈ 0.0401 µM) | 0.03 (≈ 0.0401 µM) | > 64 | > 64 | 8 (≈ 10.7 µM) | 4 (≈ 5.34 µM) | > 64 | > 64 | > 64 | 1 (≈ 1.34 µM) | MIC50 [6]: 8 µg/mL (≈ 10.7 µM); MIC90 [6]: 8 µg/mL (≈ 10.7 µM); MIC50 [8]: 8 µg/mL (≈ 10.7 µM); MIC90 [8]: 8 µg/mL (≈ 10.7 µM); MIC [21]: 0.06 µg/mL (≈ 0.0801 µM); MIC [22]: > 64 µg/mL; MIC [23]: 0.06 µg/mL (≈ 0.0801 µM); MIC [25]: > 64 µg/mL; MIC [26]: > 64 µg/mL; MIC [27]: > 64 µg/mL; MIC [28]: > 64 µg/mL; MIC [29]: 4 µg/mL (≈ 5.34 µM); MIC [30]: 16 µg/mL (≈ 21.4 µM); MIC [31]: 16 µg/mL (≈ 21.4 µM); MIC [32]: 4 µg/mL (≈ 5.34 µM)
CC[C@H]1OC(=O)[C@@](C)(F)C(=O)[C@H](C)[C@@H](O[C@@H]2O[C@H](C)C[C@H](N(C)C)[C@H]2O)[C@](C)(OC)C[C@@H](C)C(=O)[C@H](C)[C@H]2N(CCCCn3cc(-c4cccc(N)c4)nn3)C(=O)O[C@]12C [SOLITHROMYCIN] | 0.03 (≈ 0.0355 µM) | 0.125 (≈ 0.148 µM) | 0.03 (≈ 0.0355 µM) | 0.125 (≈ 0.148 µM) | 0.5 (≈ 0.592 µM) | 1 (≈ 1.18 µM) | 0.5 (≈ 0.592 µM) | 1 (≈ 1.18 µM) | 0.03 (≈ 0.0355 µM) | 0.125 (≈ 0.148 µM) | 0.008 (≈ 0.00947 µM) | 0.06 (≈ 0.071 µM) | 0.03 (≈ 0.0355 µM) | 0.06 (≈ 0.071 µM) | 0.06 (≈ 0.071 µM) | 0.125 (≈ 0.148 µM) | 1 (≈ 1.18 µM) | 0.004 (≈ 0.00473 µM) | 0.03 (≈ 0.0355 µM) | 0.016 (≈ 0.0189 µM) | MIC50 [3]: 0.03 µg/mL (≈ 0.0355 µM); MIC90 [3]: 0.5 µg/mL (≈ 0.592 µM); MIC50 [4]: 0.125 µg/mL (≈ 0.148 µM); MIC90 [4]: 0.25 µg/mL (≈ 0.296 µM); MIC [21]: 0.008 µg/mL (≈ 0.00947 µM); MIC [22]: 0.25 µg/mL (≈ 0.296 µM); MIC [23]: 0.008 µg/mL (≈ 0.00947 µM); MIC [24]: 0.016 µg/mL (≈ 0.0189 µM); MIC [25]: 0.5 µg/mL (≈ 0.592 µM); MIC [26]: 0.016 µg/mL (≈ 0.0189 µM); MIC [27]: 0.016 µg/mL (≈ 0.0189 µM); MIC [28]: 8 µg/mL (≈ 9.47 µM); MIC [29]: 0.25 µg/mL (≈ 0.296 µM); MIC [30]: 0.03 µg/mL (≈ 0.0355 µM); MIC [31]: 0.06 µg/mL (≈ 0.071 µM); MIC [32]: 0.03 µg/mL (≈ 0.0355 µM); MIC [33]: 0.125 µg/mL (≈ 0.148 µM)
